Results reported in ChEMBL document CHEMBL1135987, “Synthesis of new dihydroindeno[1,2-c]isoquinoline and indenoisoquinolinium chloride topoisomerase I inhibitors having high in vivo anticancer activity in the hollow fiber animal model” (2002).
Active and inactive are the calls of the source. The rule behind the calls is not given here.

How the values were obtained:
[1] = Cytotoxicity in colon HCT116 cell line.; format: functional; settings: Homo sapiens, HCT-116
Procedure, shortened: (§1)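 NCI screen of roughly 55 human cancer cell lines from diverse tumor origins, tested over 10^-4 to 10^-8 M. GI50 is the concentration giving 50% growth inhibition.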

[2] = Cytotoxicity in prostate DU-145 cell line.; format: functional; settings: Homo sapiens; procedure, shortened: as §1
[3] = Cytotoxicity in ovarian OVCAR-3 cell line.; format: functional; settings: Homo sapiens; procedure, shortened: as §1
[4] = Cytotoxicity in renal SN12C cell line.; format: functional; settings: Homo sapiens; procedure, shortened: as §1
[5] = Cytotoxicity in breast MDA-MB-435 cell line.; format: functional; settings: Homo sapiens; procedure, shortened: as §1
[6] = Cytotoxicity in CNS SF-539 cell line.; format: functional; settings: Homo sapiens; procedure, shortened: as §1
[7] = Cytotoxicity in lung HOP-62 cell line.; format: functional; settings: Homo sapiens; procedure, shortened: as §1
[8] = tested on: Panel (Carcinoma cell lines); experiment: Mean graph mid point for growth inhibition of all human cancer cell lines tested.; format: functional; parameters: unit: µM
Procedure, shortened: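 NCI screen of roughly 55 human cancer cell lines, test range 10^-4 to 10^-8 M. Mean graph midpoint is the average GI50 over all cell lines successfully tested. GI50 values below or above the range are set to 10^-8 M or 10^-4 M.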

[9] = Cytotoxicity in melanoma UACC-62 cell line.; format: functional; settings: Homo sapiens; procedure, shortened: as §1
[10] = molecular target: T1, DNA topoisomerase 1 (Homo sapiens) (UniProt P11387); experiment: DNA topoisomerase I mediated cleavage activity tested up to a concentration of 100 uM
T1 sequence (whole entry): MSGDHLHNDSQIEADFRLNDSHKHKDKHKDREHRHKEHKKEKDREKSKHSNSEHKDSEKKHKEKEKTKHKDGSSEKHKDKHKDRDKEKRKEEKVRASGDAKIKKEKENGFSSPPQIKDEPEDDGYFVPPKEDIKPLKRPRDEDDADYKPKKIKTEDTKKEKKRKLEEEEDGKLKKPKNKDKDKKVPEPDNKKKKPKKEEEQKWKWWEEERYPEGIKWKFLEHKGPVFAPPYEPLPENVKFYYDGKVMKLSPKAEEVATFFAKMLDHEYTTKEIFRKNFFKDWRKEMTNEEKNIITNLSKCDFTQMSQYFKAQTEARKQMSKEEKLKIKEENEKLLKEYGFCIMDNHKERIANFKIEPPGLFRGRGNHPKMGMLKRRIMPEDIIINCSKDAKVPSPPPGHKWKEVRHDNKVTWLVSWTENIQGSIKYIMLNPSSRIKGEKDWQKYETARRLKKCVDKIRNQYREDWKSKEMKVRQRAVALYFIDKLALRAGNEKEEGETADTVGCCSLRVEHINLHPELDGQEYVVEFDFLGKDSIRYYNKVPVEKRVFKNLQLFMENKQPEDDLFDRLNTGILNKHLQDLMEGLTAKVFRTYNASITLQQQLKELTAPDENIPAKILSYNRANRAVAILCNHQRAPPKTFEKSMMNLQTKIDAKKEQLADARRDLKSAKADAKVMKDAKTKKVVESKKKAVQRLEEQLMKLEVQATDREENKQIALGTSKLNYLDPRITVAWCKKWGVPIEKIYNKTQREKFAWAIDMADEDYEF
Procedure, shortened: (§2)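 Baculovirus-expressed human recombinant top1 was incubated with a 161 bp PvuII/HindIII fragment of pBluescript SK(-), 3'-end-labeled at the HindIII site with [α-32P]-dCTP (about 50 000 dpm per reaction), and drug up to 100 μM, for 30 min at 22 °C. Reactions were stopped with 0.5% SDS final. Products ran on denaturing 16% polyacrylamide/7 M urea gels at 51 °C. Cleavage was scored semiquantitatively (+, ++, +++) against the parent lead.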

[11] = molecular target: T1, DNA topoisomerase 1 (Homo sapiens); experiment: DNA topoisomerase I mediated cleavage activity tested up to a concentration of 100 uM; Same activity as compound 1; procedure, shortened: as §2
[12] = molecular target: T1, DNA topoisomerase 1 (Homo sapiens); experiment: DNA topoisomerase I mediated cleavage activity tested up to a concentration of 100 uM; Greater activity than compound 1; procedure, shortened: as §2
[13] = molecular target: T1, DNA topoisomerase 1 (Homo sapiens); experiment: DNA topoisomerase I mediated cleavage activity tested up to a concentration of 100 uM; week activity; procedure, shortened: as §2
[14] = molecular target: T1, DNA topoisomerase 1 (Homo sapiens); experiment: DNA topoisomerase I mediated cleavage activity tested up to a concentration of 100 uM; Active or inactive; procedure, shortened: as §2

Row | Compound | GI50 [1] | GI50 [2] | GI50 [3] | GI50 [4] | GI50 [5] | GI50 [6] | GI50 [7] | MGM [8] | GI50 [9] | Activity [10] | Activity [11] | Activity [12] | Activity [13] | Activity [14]
1 | COc1cc2c(cc1OC)[C@H]1C(=O)c3cc4c(cc3[C@H]1N(CC#N)C2=O)OCO4 | 600 nM | 850 nM | 2020 nM | 410 nM | 9040 nM | 2120 nM | 5420 nM | 3.28 | 1730 nM | – | – | – | – | –
2 | CCCCN1C(=O)c2cc(OC)c(OC)cc2[C@H]2C(=O)c3cc4c(cc3[C@H]21)OCO4 | 110 nM | – | 1400 nM | – | 1600 nM | 320 nM | 450 nM | 2.14 | 610 nM | – | – | – | – | –
3 | C=CCN1C(=O)c2cc(OC)c(OC)cc2[C@H]2C(=O)c3cc4c(cc3[C@H]21)OCO4 | – | – | – | – | – | – | – | 0.98 | – | 0 | – | – | – | –
4 | C/C=C(/C=O)CCN1C(=O)c2cc(OC)c(OC)cc2[C@H]2C(=O)c3cc4c(cc3[C@H]21)OCO4 | 250 nM | 220 nM | 7120 nM | 140 nM | 4460 nM | 210 nM | 300 nM | 0.95 | 150 nM | – | – | – | – | –
5 | COc1cc2c(cc1OC)[C@H]1C(=O)c3cc4c(cc3[C@H]1N(CCCBr)C2=O)OCO4 | 70 nM | 30 nM | 400 nM | 30 nM | 150 nM | 40 nM | 120 nM | 0.12 | 50 nM | – | Same activity as compound 1 | – | – | –
6 | COc1cc2c3c(n(C)c(=O)c2cc1OC)-c1cc2c(cc1C3=O)OCO2 | – | – | – | – | – | – | – | 20 | – | – | Same activity as compound 1 | – | – | –
7 | CCC[n+]1cc2cc(OC)c(OC)cc2c2c1-c1cc3c(cc1C2)OCO3.[Cl-] | 3550 nM | 10500 nM | 1000 nM | 640 nM | 3370 nM | 1080 nM | 3980 nM | 4.1 | 2190 nM | – | – | Greater activity than compound 1 | – | –
8 | COc1cc2c(cc1OC)[C@H]1C(=O)c3cc4c(cc3[C@H]1N(CCCN=[N+]=[N-])C2=O)OCO4 | 400 nM | 330 nM | 1270 nM | 250 nM | 1270 nM | 330 nM | 360 nM | 0.69 | 290 nM | – | – | – | week activity | –
9 | CCCN1C(=O)c2cc(OC)c(OC)cc2[C@H]2C(=O)c3cc4c(cc3[C@H]21)OCO4 | 390 nM | 310 nM | 920 nM | 430 nM | 1100 nM | 440 nM | 590 nM | 0.69 | 260 nM | – | – | – | – | –
10 | COc1cc2c(cc1OC)[C@H]1C(=O)c3cc4c(cc3[C@H]1N(Cc1ccccc1)C2=O)OCO4 | 540 nM | 550 nM | 7170 nM | 390 nM | – | 380 nM | 2930 nM | 1.18 | 1840 nM | – | – | – | – | –
11 | COc1cc2c(cc1OC)[C@H]1C(=O)c3cc4c(cc3[C@H]1N(CC(F)(F)F)C2=O)OCO4 | 14400 nM | 7500 nM | 7960 nM | 7870 nM | 7600 nM | 7630 nM | 34000 nM | 6.6 | 4120 nM | – | – | – | – | –
12 | CC[n+]1cc2cc(OC)c(OC)cc2c2c1-c1cc3c(cc1C2)OCO3.[Cl-] | – | – | – | – | – | – | – | 13 | – | – | Same activity as compound 1 | – | – | –
13 | COc1cc2c(cc1OC)[C@H]1C(=O)c3cc4c(cc3[C@H]1N(CCCCl)C2=O)OCO4 | 160 nM | 30 nM | 360 nM | 20 nM | 330 nM | 20 nM | 80 nM | 0.11 | 20 nM | – | – | – | – | –
14 | COC(=O)CCCN1C(=O)c2cc(OC)c(OC)cc2[C@H]2C(=O)c3cc4c(cc3[C@H]21)OCO4 | 340 nM | 630 nM | 2430 nM | 240 nM | 2890 nM | 710 nM | 820 nM | 1.48 | 530 nM | – | – | – | – | –
15 | COc1cc2c(cc1OC)[C@H]1C(=O)c3c(ccc4ccccc34)[C@H]1N(CCCBr)C2=O | 4020 nM | 2460 nM | 1970 nM | 2350 nM | 2250 nM | – | 1440 nM | 2.95 | 2390 nM | – | – | – | – | –
16 | CCCN1Cc2cc(OC)c(OC)cc2[C@@H]2[C@H]1c1cc3c(cc1[C@@H]2O)OCO3 | 17800 nM | 33900 nM | 6300 nM | – | 5800 nM | 21700 nM | 16000 nM | 20.9 | 18700 nM | – | – | – | – | –
17 | CCN1C(=O)c2cc(OC)c(OC)cc2[C@H]2C(=O)c3cc4c(cc3[C@H]21)OCO4 | – | – | – | – | – | – | – | 0.81 | – | – | – | – | – | inactive
18 | CCCC[n+]1cc2cc(OC)c(OC)cc2c2c1-c1cc3c(cc1C2)OCO3.[Cl-] | 1580 nM | 2690 nM | 280 nM | 430 nM | 1370 nM | 2160 nM | 3060 nM | 1.31 | 510 nM | – | – | Greater activity than compound 1 | – | –
19 | CCOC(=O)CCCN1C(=O)c2cc(OC)c(OC)cc2[C@H]2C(=O)c3cc4c(cc3[C@H]21)OCO4 | 1810 nM | 3070 nM | 22000 nM | 2070 nM | 16500 nM | – | 2220 nM | 7.76 | 3040 nM | – | – | – | – | –
20 | COc1cc2c(cc1OC)[C@H]1C(=O)c3c(ccc4ccccc34)[C@H]1N(CCCCl)C2=O | 6520 nM | 5490 nM | 1930 nM | 11600 nM | 2480 nM | 14700 nM | 2760 nM | 4.22 | 3730 nM | – | – | – | – | –
